The record followed here is ChEMBL document CHEMBL4118061, “Design and synthesis of potent HIV-1 protease inhibitors with (S)-tetrahydrofuran-tertiary amine-acetamide as P2-ligand: Structure-activity studies and biological evaluation” (Eur J Med Chem, 2017).

Some results are limits rather than exact numbers.

Sequence of Protease (Q9YQ12 whole entry): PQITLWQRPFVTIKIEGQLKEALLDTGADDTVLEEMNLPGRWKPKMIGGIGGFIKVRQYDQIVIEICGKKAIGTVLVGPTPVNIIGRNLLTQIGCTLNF

The test deals with Protease (Human immunodeficiency virus 1, UniProt Q9YQ12). The test can be described thus: Inhibition of HIV1 protease expressed in Escherichia coli using Arg-Glu (EDANS)-Ser-GlnAsn-Tyr-Pro-Ile-Val-Gln-Lys(DABCYL)-Arg as substrate preincubated for 20 to 30 mins followed by substrate addition measured for 10 mins by FRET method. The gist of the method:
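Wild-type HIV-1 protease, cloned and expressed in E. coli, then purified. Inhibitors were dissolved in DMSO and diluted. Reaction buffer: 0.1 M sodium acetate, 1 M NaCl, 1 mM EDTA, 1 mM DTT, 2% DMSO, 1 mg/mL BSA, pH 4.7. Enzyme and inhibitor were preincubated 20-30 min at room temperature, then substrate was added. FRET read-out was recorded for about 10 min.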
For orientation: IC50 means the concentration that gives 50% inhibition. Lower therefore signals inhibition by little substance. Molecule `CC(C)CN(C[C@@H](O)[C@H](Cc1ccccc1)NC(=O)CN(CC(N)=O)[C@H]1CCOC1)S(=O)(=O)c1ccc(CO)cc1` yielded an IC50 of 19.3 nM.
With `COc1ccc(S(=O)(=O)N(CC(C)C)C[C@@H](O)[C@H](Cc2ccccc2)NC(=O)CN(CC(=O)N(C)C)[C@H]2CCOC2)cc1OC`, the IC50 was above 1000 nM.
As to `CC(C)CN(C[C@@H](O)[C@H](Cc1ccccc1)NC(=O)CN[C@H]1CCOC1)S(=O)(=O)c1ccc2c(c1)OCO2`, the IC50 was 1.65 nM.
Next, `CC(C)CN(C[C@@H](O)[C@H](Cc1ccccc1)NC(=O)CN(CC(=O)N(C)C)[C@H]1CCOC1)S(=O)(=O)c1ccc2c(c1)OCO2`: 56.9 nM; `CC(C)CN(C[C@@H](O)[C@H](Cc1ccccc1)NC(=O)CN(CC(=O)N(C)C)[C@H]1CCOC1)S(=O)(=O)c1ccc(N)cc1`: 38 nM; `COCCN(CC(=O)N[C@@H](Cc1ccccc1)[C@H](O)CN(CC(C)C)S(=O)(=O)c1ccc(N)cc1)[C@@H]1CCOC1`: 22.8 nM.
`CC(C)CN(C[C@@H](O)[C@H](Cc1ccccc1)NC(=O)CN(CC(=O)N1CCOCC1)[C@H]1CCOC1)S(=O)(=O)c1ccc(N)cc1`: 160 nM corresponded to half-maximal inhibition (IC50).
Turning to `CC(C)CN(C[C@@H](O)[C@H](Cc1ccccc1)NC(=O)CN[C@H]1CCOC1)S(=O)(=O)c1ccc(CO)cc1`, the midpoint of inhibition, the IC50, lay at 10.2 nM.
As for `COCCN(CC(=O)N[C@@H](Cc1ccccc1)[C@H](O)CN(CC(C)C)S(=O)(=O)c1ccc(OC)cc1)[C@@H]1CCOC1`, the figure is 6.85 nM.
For the molecule `CC(C)CN(C[C@@H](O)[C@H](Cc1ccccc1)NC(=O)CN(CC(=O)N1CCOCC1)[C@H]1CCOC1)S(=O)(=O)c1ccc2c(c1)OCO2`, 27.2 nM corresponded to half-maximal inhibition (IC50).
As for `CC(C)CN(C[C@@H](O)[C@H](Cc1ccccc1)NC(=O)CN([C@H]1CCOC1)S(C)(=O)=O)S(=O)(=O)c1ccc(CO)cc1`, the figure is 22.7 nM; as for `COc1ccc(S(=O)(=O)N(CC(C)C)C[C@@H](O)[C@H](Cc2ccccc2)NC(=O)CN([C@H]2CCOC2)S(C)(=O)=O)cc1OC`, above 1000 nM; as for `CC(C)CN(C[C@@H](O)[C@H](Cc1ccccc1)NC(=O)CN[C@H]1CCOC1)S(=O)(=O)c1ccc(N)cc1`, 4.11 nM.
As for `COCCN(CC(=O)N[C@@H](Cc1ccccc1)[C@H](O)CN(CC(C)C)S(=O)(=O)c1ccc(OC)cc1)[C@H]1CCOC1`, the figure is 0.35 nM; as for `CC(C)CN(C[C@@H](O)[C@H](Cc1ccccc1)NC(=O)CN([C@H]1CCOC1)S(C)(=O)=O)S(=O)(=O)c1ccc([N+](=O)[O-])cc1`, 291 nM; as for `COc1ccc(S(=O)(=O)N(CC(C)C)C[C@@H](O)[C@H](Cc2ccccc2)NC(=O)CN[C@H]2CCOC2)cc1OC`, 310 nM.
On to `COc1ccc(S(=O)(=O)N(CC(C)C)C[C@@H](O)[C@H](Cc2ccccc2)NC(=O)CN(CC(=O)N(C)C)[C@H]2CCOC2)cc1`, for which the IC50 stood at 28.6 nM.
Molecule `COCCN(CC(=O)N[C@@H](Cc1ccccc1)[C@H](O)CN(CC(C)C)S(=O)(=O)c1ccc(OC(F)(F)F)cc1)[C@H]1CCOC1` yielded an IC50 of 68 nM.
Next, `COCCN(CC(=O)N[C@@H](Cc1ccccc1)[C@H](O)CN(CC(C)C)S(=O)(=O)c1ccc([N+](=O)[O-])cc1)[C@H]1CCOC1`: 17.7 nM; `COc1ccc(S(=O)(=O)N(CC(C)C)C[C@@H](O)[C@H](Cc2ccccc2)NC(=O)CN(CC(=O)N2CCOCC2)[C@H]2CCOC2)cc1OC`: above 1000 nM; `CC(C)CN(C[C@@H](O)[C@H](Cc1ccccc1)NC(=O)CN(CC(=O)N1CCOCC1)[C@H]1CCOC1)S(=O)(=O)c1ccc(CO)cc1`: 110 nM.
Molecule `CC(C)CN(C[C@@H](O)[C@H](Cc1ccccc1)NC(=O)CN([C@H]1CCOC1)S(C)(=O)=O)S(=O)(=O)c1ccc(OC(F)(F)F)cc1` came in with an IC50 above 1000 nM.
As for `COCCN(CC(=O)N[C@@H](Cc1ccccc1)[C@H](O)CN(CC(C)C)S(=O)(=O)c1ccc2c(c1)OCO2)[C@@H]1CCOC1`, the figure is 6 nM.
The molecule `COc1ccc(S(=O)(=O)N(CC(C)C)C[C@@H](O)[C@H](Cc2ccccc2)NC(=O)CN[C@H]2CCOC2)cc1` returned an IC50 of 2.23 nM.
Next, `CC(C)CN(C[C@@H](O)[C@H](Cc1ccccc1)NC(=O)CN([C@H]1CCOC1)S(C)(=O)=O)S(=O)(=O)c1ccc(N)cc1`: 59.8 nM; `CC(C)CN(C[C@@H](O)[C@H](Cc1ccccc1)NC(=O)CN([C@H]1CCOC1)S(C)(=O)=O)S(=O)(=O)c1ccc2c(c1)OCO2`: 22.9 nM.
Next, `CC(C)CN(C[C@@H](O)[C@H](Cc1ccccc1)NC(=O)CN(CC(N)=O)[C@H]1CCOC1)S(=O)(=O)c1ccc2c(c1)OCO2`: above 1000 nM.
Molecule `CC(C)CN(C[C@@H](O)[C@H](Cc1ccccc1)NC(=O)CN(CC(=O)N1CCOCC1)[C@H]1CCOC1)S(=O)(=O)c1ccc(OC(F)(F)F)cc1` had an IC50 of 910 nM.
As for `CC(C)CN(C[C@@H](O)[C@H](Cc1ccccc1)NC(=O)CN(CC(N)=O)[C@H]1CCOC1)S(=O)(=O)c1ccc(OC(F)(F)F)cc1`, the figure is 530 nM.
Next, `COc1ccc(S(=O)(=O)N(CC(C)C)C[C@@H](O)[C@H](Cc2ccccc2)NC(=O)CN[C@@H]2CCOC2)cc1`: 16 nM; `CC(C)CN(C[C@@H](O)[C@H](Cc1ccccc1)NC(=O)CN(CC(=O)N(C)C)[C@H]1CCOC1)S(=O)(=O)c1ccc(CO)cc1`: 65 nM.
`COCCN(CC(=O)N[C@@H](Cc1ccccc1)[C@H](O)CN(CC(C)C)S(=O)(=O)c1ccc2c(c1)OCO2)[C@H]1CCOC1` showed an IC50 of 0.77 nM.
Next, `CC(C)CN(C[C@@H](O)[C@H](Cc1ccccc1)NC(=O)CN[C@H]1CCOC1)S(=O)(=O)c1ccc([N+](=O)[O-])cc1`: 46.3 nM; `COc1ccc(S(=O)(=O)N(CC(C)C)C[C@@H](O)[C@H](Cc2ccccc2)NC(=O)CN([C@H]2CCOC2)S(C)(=O)=O)cc1`: 12.6 nM; `COCCN(CC(=O)N[C@@H](Cc1ccccc1)[C@H](O)CN(CC(C)C)S(=O)(=O)c1ccc(N)cc1)[C@H]1CCOC1`: 0.88 nM.
`CC(C)CN(C[C@@H](O)[C@H](Cc1ccccc1)NC(=O)CN(CC(=O)N(C)C)[C@H]1CCOC1)S(=O)(=O)c1ccc(OC(F)(F)F)cc1` gave an IC50 above 1000 nM.
The molecule `CC(C)CN(C[C@@H](O)[C@H](Cc1ccccc1)NC(=O)CN(CC(N)=O)[C@H]1CCOC1)S(=O)(=O)c1ccc(N)cc1` showed an IC50 of 57 nM.
For the molecule `CC(C)CN(C[C@@H](O)[C@H](Cc1ccccc1)NC(=O)CN(CC(=O)N(C)C)[C@H]1CCOC1)S(=O)(=O)c1ccc([N+](=O)[O-])cc1`, the IC50 came to 270 nM.
The molecule `CC(C)CN(C[C@@H](O)[C@H](Cc1ccccc1)NC(=O)CN(CC(N)=O)[C@H]1CCOC1)S(=O)(=O)c1ccc([N+](=O)[O-])cc1` returned an IC50 of 33.6 nM.
Next, `COCCN(CC(=O)N[C@@H](Cc1ccccc1)[C@H](O)CN(CC(C)C)S(=O)(=O)c1ccc(CO)cc1)[C@H]1CCOC1`: 4.26 nM.
As for `COc1ccc(S(=O)(=O)N(CC(C)C)C[C@@H](O)[C@H](Cc2ccccc2)NC(=O)CN(CC(N)=O)[C@H]2CCOC2)cc1OC`, the figure is 9.9 nM.
The molecule `CC(C)CN(C[C@@H](O)[C@H](Cc1ccccc1)NC(=O)CN[C@@H]1CCOC1)S(=O)(=O)c1ccc(N)cc1` yielded an IC50 of 141 nM.
The molecule `CC(C)CN(C[C@@H](O)[C@H](Cc1ccccc1)NC(=O)CN(CC(=O)N1CCOCC1)[C@H]1CCOC1)S(=O)(=O)c1ccc([N+](=O)[O-])cc1` registered an IC50 of 98.1 nM.
As for `COc1ccc(S(=O)(=O)N(CC(C)C)C[C@@H](O)[C@H](Cc2ccccc2)NC(=O)CN(CC(N)=O)[C@H]2CCOC2)cc1`, the figure is 20.4 nM.
As for `CC(C)CN(C[C@@H](O)[C@H](Cc1ccccc1)NC(=O)CN[C@H]1CCOC1)S(=O)(=O)c1ccc(OC(F)(F)F)cc1`, the figure is 290 nM; as for `COc1ccc(S(=O)(=O)N(CC(C)C)C[C@@H](O)[C@H](Cc2ccccc2)NC(=O)CN(CC(=O)N2CCOCC2)[C@H]2CCOC2)cc1`, 44 nM.
The molecule `COCCN(CC(=O)N[C@@H](Cc1ccccc1)[C@H](O)CN(CC(C)C)S(=O)(=O)c1ccc(OC)c(OC)c1)[C@H]1CCOC1` returned an IC50 of 190 nM.
As for `CC(C)CN(C[C@@H](O)[C@H](Cc1ccccc1)NC(=O)CN[C@@H]1CCOC1)S(=O)(=O)c1ccc2c(c1)OCO2`, the figure is 53.4 nM.
